Assay results as given in ChEMBL document CHEMBL4422612, “Small Molecule Inhibitor that Stabilizes the Autoinhibited Conformation of the Oncogenic Tyrosine Phosphatase SHP2” (J Med Chem, 2019).
Numbering of substitutions follows the chain as printed. Calls of active or inactive are those of the source. The calls are words filed in the database; no cut-off is given here.

Legend:
[1] = molecular target: T1, Tyrosine-protein phosphatase non-receptor type 11 (Mus musculus) (UniProt P35235); experiment: Inhibition of SHP2 in mouse Ba/F3 cells assessed as reduction in IL3-stimulated ERK phosphorylation pretreated for 4 hrs followed by IL3 stimulation and measured after 5 to 60 mins by Western blot analysis; type: cell-based
T1 sequence (whole entry): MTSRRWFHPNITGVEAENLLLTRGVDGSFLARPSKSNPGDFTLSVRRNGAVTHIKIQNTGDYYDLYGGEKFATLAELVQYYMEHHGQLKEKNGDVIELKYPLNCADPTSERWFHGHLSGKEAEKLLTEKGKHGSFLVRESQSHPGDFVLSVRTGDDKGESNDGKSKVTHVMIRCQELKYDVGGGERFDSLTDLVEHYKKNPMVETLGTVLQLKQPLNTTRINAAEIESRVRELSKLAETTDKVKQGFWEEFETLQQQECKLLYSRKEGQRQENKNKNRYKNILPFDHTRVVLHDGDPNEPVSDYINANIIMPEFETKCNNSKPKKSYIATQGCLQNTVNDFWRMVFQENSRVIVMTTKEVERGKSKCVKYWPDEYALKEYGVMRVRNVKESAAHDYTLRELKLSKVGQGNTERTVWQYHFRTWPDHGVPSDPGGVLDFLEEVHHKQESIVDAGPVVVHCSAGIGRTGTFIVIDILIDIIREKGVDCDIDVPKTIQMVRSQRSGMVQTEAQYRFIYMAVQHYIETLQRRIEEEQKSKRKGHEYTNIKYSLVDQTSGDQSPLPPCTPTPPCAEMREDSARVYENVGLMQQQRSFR
Summary of the method: (§1)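 Ba/F3 cells starved overnight in serum- and cytokine-free RPMI1640. Treated with 20 µM compound for 4 h, then IL-3 (2 ng/mL) for the indicated times. RIPA lysates (50 µg) immunoblotted for p-Erk, p-Akt, p-Jak2 and p-Stat5, then reprobed for total proteins. Representative of three experiments.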

[2] = molecular target: T1, Tyrosine-protein phosphatase non-receptor type 11 (Mus musculus); experiment: Inhibition of SHP2 in mouse Ba/F3 cells assessed as reduction in IL3-stimulated JAK2 phosphorylation pretreated for 4 hrs followed by IL3 stimulation and measured after 5 to 60 mins by Western blot analysis; type: cell-based; summary of the method: as §1
[3] = test system: T2, Tyrosine-protein phosphatase non-receptor type 11 (Homo sapiens), Q06124 [E76K]; experiment: Inhibition of recombinant full length human GST-tagged SHP2 E76K mutant using phospho-peptide as substrate pre-incubated for 30 mins before substrate addition and measured after 30 mins
T2 sequence (whole entry): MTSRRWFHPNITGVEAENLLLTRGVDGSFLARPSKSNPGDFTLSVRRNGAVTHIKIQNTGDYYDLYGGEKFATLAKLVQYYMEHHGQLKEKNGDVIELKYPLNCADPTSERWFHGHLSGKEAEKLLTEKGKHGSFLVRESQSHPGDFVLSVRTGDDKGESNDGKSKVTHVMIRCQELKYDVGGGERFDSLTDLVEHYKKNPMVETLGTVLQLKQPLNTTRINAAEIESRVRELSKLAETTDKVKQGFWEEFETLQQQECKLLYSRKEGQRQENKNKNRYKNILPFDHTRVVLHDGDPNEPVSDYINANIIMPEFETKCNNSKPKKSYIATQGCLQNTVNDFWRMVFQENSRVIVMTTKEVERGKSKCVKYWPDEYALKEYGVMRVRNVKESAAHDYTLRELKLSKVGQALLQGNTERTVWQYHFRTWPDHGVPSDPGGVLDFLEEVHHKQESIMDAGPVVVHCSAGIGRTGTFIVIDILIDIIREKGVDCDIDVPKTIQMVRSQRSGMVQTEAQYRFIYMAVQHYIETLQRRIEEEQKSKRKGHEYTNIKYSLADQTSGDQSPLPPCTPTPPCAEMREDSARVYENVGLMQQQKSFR

[4] = test system: T3, Tyrosine-protein phosphatase non-receptor type 11 (Mus musculus), P35235 [E76K]; experiment: Inhibition of Ptpn11 E76K mutant in Ptpn11 E76K mutant /Mx1-Cre containing mouse bone marrow cells assessed as reduction in GM-CSF-induced colony forming units at 1.25 to 5 uM after 7 days by inverted microscopy
T3 sequence (whole entry): T1 sequence (whole entry) with E76K
Summary of the method: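 Bone marrow from Ptpn11 E76K/+/Mx1-Cre+ and +/+/Mx1-Cre+ mice, 2×10⁴ cells/mL, in 0.9% methylcellulose IMDM with 30% FBS and GM-CSF 1.0 ng/mL, plus compound or DMSO. CFU-GM and CFU-M counted at day 7, normalized to WT DMSO colonies. Mean ± SD of three experiments.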

[5] = molecular target: T4, Tyrosine-protein phosphatase non-receptor type 11 (Homo sapiens) (UniProt Q06124); experiment: Binding affinity to His-tagged SHP2 (unknown origin) assessed as melting temperature at 60 uM measured every 50 secs by thermal shift assay (reference value: 43.5 +/- 0.95 degC)
T4 sequence (whole entry): T1 sequence (whole entry) with V450M, V550A, R590K

- inhibition [1]: Dose-dependent effect
- inhibition [2]: Dose-dependent effect
- inhibition [3]: Dose-dependent effect
- inhibition [4]: Active
- Tm [5]: 48.2 °C
Structure (SMILES): CCOc1cc(O)c(C(=O)/C=C/c2ccc(Cl)cc2Cl)cc1CN1CCC=C(n2c(=O)[nH]c3ccccc32)C1
